Experimental data reported in ChEMBL document CHEMBL4406821, “Novel dual inhibitors targeting CDK4 and VEGFR2 synergistically suppressed cancer progression and angiogenesis” (Eur J Med Chem, 2019).
Activity calls are given as the source filed them. The calls are words filed in the database; no cut-off is given here.

Legend:
Mus musculus = experiment: Antiangiogenic activity in Matrigel plug angiogenic BALB/c mouse assessed as reduction in blood vessel formation at 20 mg/kg, sc measured after 10 days by Matrigel plug assay; assay type: functional, organism-based
Procedure, shortened: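 Balb/c mice, 5 weeks old, were injected subcutaneously with 750 µL of a 2:1 mix of growth factor-reduced Matrigel and compound (10 or 20 mg/kg) or vehicle. Plugs were harvested after 10 days and the subcutaneous vessels photographed.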

MDA-MB-231 = experiment: Induction of apoptosis in human MDA-MB-231 cells assessed as decrease in Bcl2 expression at 40 nM incubated for 48 hrs by Western blot analysis; assay type: functional, cell-based
Procedure, shortened: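 Cells were treated for 48 h, washed three times with PBS, and lysed in RIPA buffer. Immunoblots used anti-Rb, anti-phospho-Rb, anti-Ki67 and anti-Bcl-2 (each 1:1000), with β-actin as loading control.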

HeLa = experiment: Antiproliferative activity against human HeLa cells assessed as reduction in cell viability at 80 nM incubated for 48 hrs by EdU staining based laser scanning confocal microscopy; assay type: functional
Procedure, shortened: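 Cells, 5×10^4, were seeded in 24-well plates and treated for 48 h. They were then labeled using an EdU Apollo 488 imaging kit with Hoechst 33342 nuclear stain and imaged by laser scanning confocal microscopy. Percent EdU-positive cells = EdU-positive/Hoechst-stained × 100%.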

[1] = molecular target: CDK4/Cyclin D3 (Homo sapiens) (UniProt P11802+P30281); experiment: Inhibition of recombinant full length human CDK4/Cyclin D3 using Rb-fragmen as substrate at 1 uM incubated for 40 mins by [gamma-33P]-ATP based radiometric assay relative to control; assay type: protein-complex assay
Procedure, shortened: (§1)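 Kinase panel profiling at 1 μM performed by Eurofins KinaseProfiler; percent inhibition reported as mean of two independent experiments.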

[2] = n-octanol/phosphate buffered saline partition coefficient, log D of the compound measured at pH 7.4 by shake flask method based HPLC analysis; assay type: physicochemical
SiHa = experiment: Induction of cell cycle arrest in human SiHa cells assessed as accumulation in G2/M phase at 40 to 80 nM incubated for 36 hrs by propidium iodide staining based flow cytometry; assay type: functional
Procedure, shortened: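 Cells were treated with graded concentrations for 36 h, then fixed overnight in 70% ice-cold ethanol at 4°C and resuspended in PBS. Staining used 50 µg/ml PI plus 5 µg/ml RNase at 37°C for 30 min. DNA content was analysed by FACS to give G0/G1, S and G2/M fractions.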

[3] = AUC (0 to t) in Sprague-Dawley rat at 10 mg/kg, iv by HPLC-MS analysis; assay type: ADME, organism-based; conditions: in vivo
Procedure, shortened: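 Rats fitted with jugular vein catheters for serial blood sampling. Compound dissolved in saline with 5% (v/v) DMSO and given as a single 10 mg/kg dose iv or po after an overnight fast, n = 5 per group. Plasma isolated at once and measured by HPLC with tandem MS detection. Parameters derived by noncompartmental fitting.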

[4] = molecular target: Mitogen-activated protein kinase kinase kinase 5 (Homo sapiens) (UniProt Q99683); experiment: Inhibition of recombinant human ASK1 (649 to 946 residues) at 1 uM using myelin ba as substrate incubated for 40 mins in presence of [gamma-33P]-ATP by scintillation counting method relative to control
Procedure, shortened: (§2)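 Tested at a single 1 uM in an outsourced commercial kinase-profiling panel, read as percent inhibition. Each value is the mean of two independent experiments.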

[5] = molecular target: Discoidin domain-containing receptor 2 (Homo sapiens) (UniProt Q16832); experiment: Inhibition of recombinant human DDR2 (467 to end residues) at 1 uM using KKSRGDYMTMQIG as substrate incubated for 40 mins in presence of [gamma-33P]-ATP by scintillation counting method relative to control; procedure, shortened: as §1
[6] = molecular target: Beta-adrenergic receptor kinase 1 (Homo sapiens) (UniProt P25098); experiment: Inhibition of recombinant human full length GRK2 at 1 uM using casein as substrate incubated for 40 mins in presence of [gamma-33P]-ATP by scintillation counting method relative to control; procedure, shortened: as §2
[7] = molecular target: Mitogen-activated protein kinase kinase kinase 9 (Homo sapiens) (UniProt P80192); experiment: Inhibition of recombinant human MLK1 (134 to 414 residues) at 1 uM using casein as substrate incubated for 40 mins in presence of [gamma-33P]-ATP by scintillation counting method relative to control
Sequence of Mitogen-activated protein kinase kinase kinase 9 (Homo sapiens) (P80192 whole entry, looked up, the tested form may be a part): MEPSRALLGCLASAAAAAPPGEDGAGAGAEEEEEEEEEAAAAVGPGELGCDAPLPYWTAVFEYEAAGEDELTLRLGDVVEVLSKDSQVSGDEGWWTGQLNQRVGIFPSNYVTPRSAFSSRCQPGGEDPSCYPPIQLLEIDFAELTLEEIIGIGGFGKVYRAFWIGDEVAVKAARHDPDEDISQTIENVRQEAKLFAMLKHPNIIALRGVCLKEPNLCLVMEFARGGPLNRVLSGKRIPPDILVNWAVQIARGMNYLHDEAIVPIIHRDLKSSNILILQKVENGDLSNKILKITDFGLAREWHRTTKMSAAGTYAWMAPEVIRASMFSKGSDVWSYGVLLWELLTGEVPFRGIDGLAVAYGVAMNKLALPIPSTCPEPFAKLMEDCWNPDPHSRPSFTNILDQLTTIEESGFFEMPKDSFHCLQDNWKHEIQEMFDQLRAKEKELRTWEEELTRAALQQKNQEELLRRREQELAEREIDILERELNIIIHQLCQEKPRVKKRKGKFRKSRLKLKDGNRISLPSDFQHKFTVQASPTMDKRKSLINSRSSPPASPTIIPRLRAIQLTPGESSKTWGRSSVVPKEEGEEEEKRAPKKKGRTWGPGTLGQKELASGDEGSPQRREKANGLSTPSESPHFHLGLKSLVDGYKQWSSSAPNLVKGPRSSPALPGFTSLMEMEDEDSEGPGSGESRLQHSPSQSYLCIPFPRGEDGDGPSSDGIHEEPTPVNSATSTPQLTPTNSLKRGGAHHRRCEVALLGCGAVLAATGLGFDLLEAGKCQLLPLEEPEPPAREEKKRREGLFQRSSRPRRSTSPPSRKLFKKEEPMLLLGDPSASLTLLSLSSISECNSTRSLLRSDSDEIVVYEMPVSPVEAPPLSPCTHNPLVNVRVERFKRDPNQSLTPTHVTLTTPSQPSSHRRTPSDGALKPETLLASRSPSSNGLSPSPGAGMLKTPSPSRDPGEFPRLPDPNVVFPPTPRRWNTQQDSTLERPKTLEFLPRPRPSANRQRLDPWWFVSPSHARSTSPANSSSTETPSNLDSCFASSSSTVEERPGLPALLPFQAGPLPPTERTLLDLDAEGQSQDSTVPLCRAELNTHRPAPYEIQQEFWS

[8] = molecular target: Mitogen-activated protein kinase kinase kinase 10 (Homo sapiens) (UniProt Q02779); experiment: Inhibition of recombinant human MLK2 (1 to 449 residues) at 1 uM using myelin basic protein as substrate incubated for 40 mins in presence of [gamma-33P]-ATP by scintillation counting method relative to control
[9] = molecular target: Serine/threonine-protein kinase MRCK alpha (Homo sapiens) (UniProt Q5VT25); experiment: Inhibition of recombinant human MRCKalpha (1 to 473 residues) at 1 uM using KKRNRTLTV as substrate incubated for 40 mins in presence of [gamma-33P]-ATP by scintillation counting method relative to control
[10] = molecular target: Serine/threonine-protein kinase MRCK beta (Homo sapiens) (UniProt Q9Y5S2); experiment: Inhibition of recombinant human MRCKbeta (1 to 473 residues) at 1 uM using KKRNRTLTV as substrate incubated for 40 mins in presence of [gamma-33P]-ATP by scintillation counting method relative to control
[11] = molecular target: Serine/threonine-protein kinase Nek2 (Homo sapiens) (UniProt P51955); experiment: Inhibition of recombinant human full length NEK2 at 1 uM using myelin basic protein as substrate incubated for 40 mins in presence of [gamma-33P]-ATP by scintillation counting method relative to control
[12] = molecular target: Protein kinase C alpha type (Homo sapiens) (UniProt P17252); experiment: Inhibition of recombinant human full length PKCalpha at 1 uM using histone H1 as substrate incubated for 40 mins in presence of [gamma-33P]-ATP by scintillation counting method relative to control
[13] = molecular target: Serine/threonine-protein kinase Sgk3 (Homo sapiens) (UniProt Q96BR1); experiment: Inhibition of recombinant human SGK3 (119 to end residues) at 1 uM using GRPRTSSFAEGKK as substrate incubated for 40 mins in presence of [gamma-33P]-ATP by scintillation counting method relative to control
[14] = molecular target: Transcription initiation factor TFIID subunit 1-like (Homo sapiens) (UniProt Q8IZX4); experiment: Inhibition of recombinant human TAF1L (1428 to end residues) at 1 uM using RRRFRPASPLRGPPK as substrate incubated for 40 mins in presence of [gamma-33P]-ATP by scintillation counting method relative to control; procedure, shortened: as §2
Sequence of Transcription initiation factor TFIID subunit 1-like (Homo sapiens) (Q8IZX4 whole entry): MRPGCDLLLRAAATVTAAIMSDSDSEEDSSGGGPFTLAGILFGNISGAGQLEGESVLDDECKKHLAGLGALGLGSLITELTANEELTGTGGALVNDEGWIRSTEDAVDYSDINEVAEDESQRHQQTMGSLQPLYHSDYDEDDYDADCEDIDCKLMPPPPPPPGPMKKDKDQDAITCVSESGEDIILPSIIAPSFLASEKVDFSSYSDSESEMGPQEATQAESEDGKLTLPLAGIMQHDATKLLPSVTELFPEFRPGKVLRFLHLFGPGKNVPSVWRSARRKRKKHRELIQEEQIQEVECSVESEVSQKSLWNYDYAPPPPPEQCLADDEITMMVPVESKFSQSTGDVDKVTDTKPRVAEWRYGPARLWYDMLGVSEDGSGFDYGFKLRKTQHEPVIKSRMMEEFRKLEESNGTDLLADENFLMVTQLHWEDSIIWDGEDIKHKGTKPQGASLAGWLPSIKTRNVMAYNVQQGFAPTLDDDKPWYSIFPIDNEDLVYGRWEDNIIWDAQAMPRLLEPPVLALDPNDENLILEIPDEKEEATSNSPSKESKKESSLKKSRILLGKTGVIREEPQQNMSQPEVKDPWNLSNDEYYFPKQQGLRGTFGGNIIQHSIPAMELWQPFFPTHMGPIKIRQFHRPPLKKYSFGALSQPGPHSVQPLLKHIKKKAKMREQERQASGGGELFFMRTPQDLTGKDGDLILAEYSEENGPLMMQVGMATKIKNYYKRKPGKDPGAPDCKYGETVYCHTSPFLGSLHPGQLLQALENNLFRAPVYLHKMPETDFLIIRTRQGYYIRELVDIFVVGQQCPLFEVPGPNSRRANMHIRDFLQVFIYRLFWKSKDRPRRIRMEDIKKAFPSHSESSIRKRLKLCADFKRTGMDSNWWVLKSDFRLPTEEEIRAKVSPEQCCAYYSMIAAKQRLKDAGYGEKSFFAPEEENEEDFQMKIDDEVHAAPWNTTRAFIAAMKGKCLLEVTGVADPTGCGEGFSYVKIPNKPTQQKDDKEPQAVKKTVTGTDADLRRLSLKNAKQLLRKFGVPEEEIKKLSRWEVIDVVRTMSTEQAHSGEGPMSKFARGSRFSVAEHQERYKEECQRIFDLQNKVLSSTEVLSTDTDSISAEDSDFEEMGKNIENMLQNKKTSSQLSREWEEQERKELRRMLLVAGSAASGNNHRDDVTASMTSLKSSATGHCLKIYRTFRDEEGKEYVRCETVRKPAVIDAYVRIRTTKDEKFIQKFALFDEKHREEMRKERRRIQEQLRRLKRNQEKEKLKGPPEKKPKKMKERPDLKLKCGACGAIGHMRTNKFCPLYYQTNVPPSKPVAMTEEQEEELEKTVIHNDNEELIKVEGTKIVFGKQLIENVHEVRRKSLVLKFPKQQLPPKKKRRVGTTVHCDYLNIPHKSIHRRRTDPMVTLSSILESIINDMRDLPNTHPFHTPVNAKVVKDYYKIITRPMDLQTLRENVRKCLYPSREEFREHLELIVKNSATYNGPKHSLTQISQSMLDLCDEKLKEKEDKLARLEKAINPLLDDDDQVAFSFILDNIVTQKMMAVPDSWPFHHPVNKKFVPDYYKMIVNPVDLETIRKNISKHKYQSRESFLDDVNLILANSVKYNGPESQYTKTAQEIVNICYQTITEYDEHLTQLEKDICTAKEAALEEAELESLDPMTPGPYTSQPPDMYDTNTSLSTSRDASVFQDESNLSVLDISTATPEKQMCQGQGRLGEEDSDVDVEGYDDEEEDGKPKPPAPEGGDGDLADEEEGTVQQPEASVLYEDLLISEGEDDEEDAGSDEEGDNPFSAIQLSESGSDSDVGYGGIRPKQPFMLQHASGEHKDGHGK

[15] = test system: Angiopoietin-1 receptor (Homo sapiens), Q02763 [R849W]; experiment: Inhibition of recombinant human TIE2 R849W mutant (771 to end residues) at 1 uM using EFPIYDFLPAKKK as substrate incubated for 40 mins in presence of [gamma-33P]-ATP by scintillation counting method relative to control
Sequence of Angiopoietin-1 receptor (Homo sapiens), Q02763 [R849W] (Q02763 whole entry R849W): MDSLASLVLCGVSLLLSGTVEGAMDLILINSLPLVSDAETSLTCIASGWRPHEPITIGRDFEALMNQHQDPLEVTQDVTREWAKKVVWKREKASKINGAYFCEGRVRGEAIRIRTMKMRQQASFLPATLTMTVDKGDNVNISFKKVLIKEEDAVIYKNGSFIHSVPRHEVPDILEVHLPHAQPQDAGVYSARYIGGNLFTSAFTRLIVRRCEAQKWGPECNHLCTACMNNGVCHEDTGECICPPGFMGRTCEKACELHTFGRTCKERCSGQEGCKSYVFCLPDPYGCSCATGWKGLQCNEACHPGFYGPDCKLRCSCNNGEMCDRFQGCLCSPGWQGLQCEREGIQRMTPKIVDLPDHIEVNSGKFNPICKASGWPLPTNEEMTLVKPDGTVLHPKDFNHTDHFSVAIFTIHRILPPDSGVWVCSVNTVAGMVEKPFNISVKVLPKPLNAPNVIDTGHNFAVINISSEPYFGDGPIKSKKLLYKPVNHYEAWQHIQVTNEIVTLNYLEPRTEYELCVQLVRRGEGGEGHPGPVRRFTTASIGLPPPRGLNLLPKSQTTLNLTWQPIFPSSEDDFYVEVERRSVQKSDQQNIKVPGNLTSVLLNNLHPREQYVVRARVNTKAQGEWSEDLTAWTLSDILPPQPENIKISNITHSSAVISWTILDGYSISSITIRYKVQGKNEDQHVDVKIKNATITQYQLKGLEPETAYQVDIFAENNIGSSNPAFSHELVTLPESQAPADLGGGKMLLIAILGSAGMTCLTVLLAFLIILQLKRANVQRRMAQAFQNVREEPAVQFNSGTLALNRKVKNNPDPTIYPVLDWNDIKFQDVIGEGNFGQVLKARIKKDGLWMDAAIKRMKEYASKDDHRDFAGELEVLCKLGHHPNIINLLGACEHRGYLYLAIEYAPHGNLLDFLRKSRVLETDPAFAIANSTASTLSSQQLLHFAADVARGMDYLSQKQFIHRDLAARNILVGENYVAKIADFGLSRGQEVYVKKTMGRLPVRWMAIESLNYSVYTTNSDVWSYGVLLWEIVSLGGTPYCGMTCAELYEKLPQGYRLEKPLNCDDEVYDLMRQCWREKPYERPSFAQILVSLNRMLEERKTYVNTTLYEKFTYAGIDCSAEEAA

[16] = molecular target: Serine/threonine-protein kinase tousled-like 1 (Homo sapiens) (UniProt Q9UKI8); experiment: Inhibition of recombinant human full length TLK1 at 1 uM using casein as substrate incubated for 40 mins in presence of [gamma-33P]-ATP by scintillation counting method relative to control
[17] = Toxicity in BALB/c mouse assessed as effect on blood parameter by measuring monocytes content at 40 mg/kg, po administered once two days for 4 times by hematology analyzer; conditions: in vivo

In the case of COc1cc2nccc(Oc3ccc(NC(=O)C4(C(=O)Nc5ccc(F)cc5)CC4)cc3)c2cc1OC [CABOZANTINIB], the inhibition (Mus musculus) is reported as “Active”, the Activity (MDA-MB-231) is reported as “Active” and the inhibition (HeLa) is reported as “Active”.
In the case of Cc1ccc(NC(=O)C2(C(=O)Nc3ccc(Nc4ncc(F)c(-c5cc(F)c6nc(C)n(C(C)C)c6c5)n4)cc3)CC2)cc1, the inhibition [1] is reported as 97%, the logD [2] is reported as 2.51 and the Activity (SiHa) is reported as “Active”. It also gave an AUC(0-t) [3] of 10000 ng·h/mL, an inhibition [4] of 0% and an inhibition [5] of 55%. It also gave an inhibition [6] of 0%, an inhibition [7] of 1% and an inhibition [8] of 2%. The inhibition [9] was 21%, the inhibition [10] was 7% and the inhibition [11] was 57%. The inhibition [12] was 70%, the inhibition [13] was 11% and the inhibition [14] was 0%. The inhibition [15] was 57%, the inhibition [16] was 31% and the Activity [17] was “Non-Toxic”.
